Assays:
Format in all cases: cell-based
Conditions in all cases: pre-treated 1 h, MSU 500 μg/ml 12 h
MSU-treated THP-1 cells [1] = test: cAMP levels in MSU-treated THP-1 cells
NLRP3 inflammasome = test: Western blot of NLRP3, ASC and Caspase-1 p20 in MSU-treated THP-1 cells
How it was run: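 THP-1 cells (PMA-differentiated, pre-treated 1 h, MSU 500 μg/ml 12 h) were lysed in RIPA buffer. Lysates were resolved by 8–12% SDS-PAGE and transferred to PVDF. After blocking, membranes took primary antibodies overnight at 4 °C, three TBST washes and HRP secondary antibodies for 2 h, with ECL detection. n = 4 per group; mean ± SD; one-way ANOVA/Tukey.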

MSU-treated THP-1 cells [2] = test: IL-1β in culture supernatants of MSU-treated THP-1 cells
How it was run: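 PMA-differentiated THP-1 cells (ATCC) were pre-treated 1 h with the test compound or a reference P2Y14R antagonist, then stimulated with MSU (500 μg/ml) for 12 h. IL-1β in collected culture supernatants was measured by ELISA kit. n = 4 per group; mean ± SD; one-way ANOVA with Tukey test, p < 0.05.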

O=C(O)c1cc(-c2ccc(C3CCNCC3)cc2)c2ccc(-c3ccc(C(F)(F)F)cc3)cc2c1 [PPTN] was tested, and the “effect on MSU-induced decrease of cAMP concentrations” value (MSU-treated THP-1 cells [1]) was “reversed”, the “effect on MSU-increased protein expressions of NLRP3, ASC and Caspase-1 p20” value (NLRP3 inflammasome) was “reversed” and the “effect on IL-1β release into the supernatant” value (MSU-treated THP-1 cells [2]) was “apparently inhibited the release of IL-1β”.

— PMC7037572 (Journal of Advanced Research, 2020)
